pIC50: −log10 of the molar value.
Experiments:
[1] = biological target: Glutamate receptor ionotropic, NMDA 2B (Rattus norvegicus, UniProt P35439+Q00960); test: Negative allosteric modulation of recombinant rat GluN2B receptor expressed in Xenopus laevis oocytes by two-electrode voltage clamp method; format: cell-based, Oocyte
Method in brief: (§1)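 Two-electrode voltage clamp of Xenopus oocytes expressing rat GluN1 with GluN2A, 2B, 2C or 2D. Holding potential −40 mV in recording solution (mM: 90 NaCl, 1 KCl, 0.5 BaCl2, 0.005 EDTA, 10 HEPES, pH 7.4, 23 °C). Compounds diluted from 20 mM DMSO stocks to 0.05–0.1% final DMSO. IC50 from a Hill fit to the averaged composite concentration–response curve, 5–24 oocytes from 2–4 frogs.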

[2] = biological target: Glutamate receptor ionotropic, NMDA 2D (Rattus norvegicus, UniProt P35439+Q62645); test: Negative allosteric modulation of recombinant rat GluN2D receptor expressed in Xenopus laevis oocytes by two-electrode voltage clamp method; format: cell-based, Oocyte; method in brief: as §1
[3] = biological target: Glutamate receptor ionotropic, NMDA 2C (Rattus norvegicus, UniProt P35439+Q00961); test: Negative allosteric modulation of recombinant rat GluN2C receptor expressed in Xenopus laevis oocytes by two-electrode voltage clamp method; format: cell-based, Oocyte; method in brief: as §1
[4] = biological target: Glutamate receptor ionotropic, NMDA 2A (Rattus norvegicus, UniProt P35439+Q00959); test: Negative allosteric modulation of recombinant rat GluN2A receptor expressed in Xenopus laevis oocytes by two-electrode voltage clamp method; format: cell-based, Oocyte; method in brief: as §1
Rattus norvegicus [5] = species: Rattus norvegicus; test: Selectivity ratio of IC50 for recombinant rat GluN2B receptor to IC50 for recombinant rat GluN2D receptor
Method in brief: (§2)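 Rat GluN1 co-expressed with GluN2A, GluN2B or GluN2D in Xenopus oocytes. Two-electrode voltage clamp at −40 mV in 90 NaCl, 1 KCl, 0.5 BaCl2, 0.005 EDTA, 10 HEPES (mM), pH 7.4, 23 °C; final DMSO 0.1–0.05%. IC50s came from Hill fits to averaged composite concentration-response curves (5–24 oocytes, 2–4 frogs). Ratio is GluN2A or GluN2B IC50 over GluN2D IC50.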

Rattus norvegicus [6] = species: Rattus norvegicus; test: Selectivity ratio of IC50 for recombinant rat GluN2A receptor to IC50 for recombinant rat GluN2D receptor; method in brief: as §2

Glutamate receptor ionotropic, NMDA 2B, sequence (Q00960 whole entry, one chain of several): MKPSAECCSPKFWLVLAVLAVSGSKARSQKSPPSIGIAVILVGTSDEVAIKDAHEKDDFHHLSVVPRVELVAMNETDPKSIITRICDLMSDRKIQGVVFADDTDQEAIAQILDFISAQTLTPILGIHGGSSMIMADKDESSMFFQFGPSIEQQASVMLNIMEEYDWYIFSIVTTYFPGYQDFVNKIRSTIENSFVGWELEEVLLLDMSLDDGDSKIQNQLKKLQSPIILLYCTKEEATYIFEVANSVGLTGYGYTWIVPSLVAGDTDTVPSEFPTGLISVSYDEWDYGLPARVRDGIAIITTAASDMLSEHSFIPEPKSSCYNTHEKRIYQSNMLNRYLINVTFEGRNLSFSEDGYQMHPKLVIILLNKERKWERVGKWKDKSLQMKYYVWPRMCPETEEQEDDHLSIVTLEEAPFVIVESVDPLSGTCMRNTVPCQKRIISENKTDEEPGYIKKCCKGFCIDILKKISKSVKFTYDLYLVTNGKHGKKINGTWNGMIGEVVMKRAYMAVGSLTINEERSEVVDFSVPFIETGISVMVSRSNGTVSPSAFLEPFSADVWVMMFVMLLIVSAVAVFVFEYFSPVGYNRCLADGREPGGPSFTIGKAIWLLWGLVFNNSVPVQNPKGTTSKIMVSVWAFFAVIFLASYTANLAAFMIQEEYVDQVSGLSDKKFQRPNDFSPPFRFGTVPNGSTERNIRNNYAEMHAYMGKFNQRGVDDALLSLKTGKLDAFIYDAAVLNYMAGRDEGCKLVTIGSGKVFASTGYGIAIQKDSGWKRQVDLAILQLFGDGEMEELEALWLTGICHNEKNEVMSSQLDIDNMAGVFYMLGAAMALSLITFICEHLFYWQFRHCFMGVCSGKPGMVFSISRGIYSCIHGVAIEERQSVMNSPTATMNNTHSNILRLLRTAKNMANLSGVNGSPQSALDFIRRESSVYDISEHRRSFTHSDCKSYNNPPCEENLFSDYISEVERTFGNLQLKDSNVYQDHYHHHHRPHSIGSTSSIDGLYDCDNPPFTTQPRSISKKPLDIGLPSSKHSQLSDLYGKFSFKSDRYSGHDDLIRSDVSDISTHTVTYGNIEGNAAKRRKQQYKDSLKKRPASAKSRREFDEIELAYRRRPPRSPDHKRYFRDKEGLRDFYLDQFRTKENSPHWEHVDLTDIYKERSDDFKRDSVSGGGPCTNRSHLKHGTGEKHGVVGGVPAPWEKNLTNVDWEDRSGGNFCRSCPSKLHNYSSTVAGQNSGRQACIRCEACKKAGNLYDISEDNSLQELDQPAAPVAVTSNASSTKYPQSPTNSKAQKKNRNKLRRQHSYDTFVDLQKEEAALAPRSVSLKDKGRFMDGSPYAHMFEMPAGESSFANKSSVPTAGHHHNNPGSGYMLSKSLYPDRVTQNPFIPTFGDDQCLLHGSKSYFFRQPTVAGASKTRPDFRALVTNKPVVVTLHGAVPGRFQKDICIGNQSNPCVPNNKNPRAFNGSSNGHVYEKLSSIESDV
Glutamate receptor ionotropic, NMDA 2D, sequence (Q62645 whole entry, one chain of several): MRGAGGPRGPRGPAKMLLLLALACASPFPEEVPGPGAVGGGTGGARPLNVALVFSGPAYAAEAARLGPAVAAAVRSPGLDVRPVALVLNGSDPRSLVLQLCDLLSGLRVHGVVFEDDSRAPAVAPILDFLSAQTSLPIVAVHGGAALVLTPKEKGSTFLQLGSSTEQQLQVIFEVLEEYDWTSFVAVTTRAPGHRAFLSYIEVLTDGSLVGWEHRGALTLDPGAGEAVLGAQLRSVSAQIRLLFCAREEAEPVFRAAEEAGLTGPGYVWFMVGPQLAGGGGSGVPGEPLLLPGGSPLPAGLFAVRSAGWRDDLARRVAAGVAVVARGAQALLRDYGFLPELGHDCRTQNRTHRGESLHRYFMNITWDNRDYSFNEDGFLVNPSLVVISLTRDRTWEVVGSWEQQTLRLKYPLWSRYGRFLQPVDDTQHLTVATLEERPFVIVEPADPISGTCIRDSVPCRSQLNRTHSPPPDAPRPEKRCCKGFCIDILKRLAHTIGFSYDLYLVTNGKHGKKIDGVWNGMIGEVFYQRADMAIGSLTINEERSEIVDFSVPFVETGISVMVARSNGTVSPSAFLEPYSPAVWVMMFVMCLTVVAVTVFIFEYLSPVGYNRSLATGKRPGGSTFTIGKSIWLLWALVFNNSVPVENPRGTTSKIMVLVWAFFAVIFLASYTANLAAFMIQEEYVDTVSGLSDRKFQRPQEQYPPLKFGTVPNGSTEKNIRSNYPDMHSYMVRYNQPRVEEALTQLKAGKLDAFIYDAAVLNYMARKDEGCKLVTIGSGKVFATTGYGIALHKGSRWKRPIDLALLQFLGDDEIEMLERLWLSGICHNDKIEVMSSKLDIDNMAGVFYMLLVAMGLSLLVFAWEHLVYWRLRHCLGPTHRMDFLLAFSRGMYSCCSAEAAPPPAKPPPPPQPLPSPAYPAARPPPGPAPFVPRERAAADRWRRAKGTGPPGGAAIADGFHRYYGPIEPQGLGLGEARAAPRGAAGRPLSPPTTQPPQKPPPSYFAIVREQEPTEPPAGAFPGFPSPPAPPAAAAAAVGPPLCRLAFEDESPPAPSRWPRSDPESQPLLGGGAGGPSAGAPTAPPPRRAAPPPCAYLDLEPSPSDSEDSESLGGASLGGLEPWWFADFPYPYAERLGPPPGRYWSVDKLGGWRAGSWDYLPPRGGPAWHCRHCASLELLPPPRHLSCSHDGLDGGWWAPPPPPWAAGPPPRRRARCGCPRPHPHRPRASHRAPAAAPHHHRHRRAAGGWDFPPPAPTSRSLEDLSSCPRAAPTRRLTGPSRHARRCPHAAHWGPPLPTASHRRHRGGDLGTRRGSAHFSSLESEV
Glutamate receptor ionotropic, NMDA 2C, sequence (Q00961 whole entry, one chain of several): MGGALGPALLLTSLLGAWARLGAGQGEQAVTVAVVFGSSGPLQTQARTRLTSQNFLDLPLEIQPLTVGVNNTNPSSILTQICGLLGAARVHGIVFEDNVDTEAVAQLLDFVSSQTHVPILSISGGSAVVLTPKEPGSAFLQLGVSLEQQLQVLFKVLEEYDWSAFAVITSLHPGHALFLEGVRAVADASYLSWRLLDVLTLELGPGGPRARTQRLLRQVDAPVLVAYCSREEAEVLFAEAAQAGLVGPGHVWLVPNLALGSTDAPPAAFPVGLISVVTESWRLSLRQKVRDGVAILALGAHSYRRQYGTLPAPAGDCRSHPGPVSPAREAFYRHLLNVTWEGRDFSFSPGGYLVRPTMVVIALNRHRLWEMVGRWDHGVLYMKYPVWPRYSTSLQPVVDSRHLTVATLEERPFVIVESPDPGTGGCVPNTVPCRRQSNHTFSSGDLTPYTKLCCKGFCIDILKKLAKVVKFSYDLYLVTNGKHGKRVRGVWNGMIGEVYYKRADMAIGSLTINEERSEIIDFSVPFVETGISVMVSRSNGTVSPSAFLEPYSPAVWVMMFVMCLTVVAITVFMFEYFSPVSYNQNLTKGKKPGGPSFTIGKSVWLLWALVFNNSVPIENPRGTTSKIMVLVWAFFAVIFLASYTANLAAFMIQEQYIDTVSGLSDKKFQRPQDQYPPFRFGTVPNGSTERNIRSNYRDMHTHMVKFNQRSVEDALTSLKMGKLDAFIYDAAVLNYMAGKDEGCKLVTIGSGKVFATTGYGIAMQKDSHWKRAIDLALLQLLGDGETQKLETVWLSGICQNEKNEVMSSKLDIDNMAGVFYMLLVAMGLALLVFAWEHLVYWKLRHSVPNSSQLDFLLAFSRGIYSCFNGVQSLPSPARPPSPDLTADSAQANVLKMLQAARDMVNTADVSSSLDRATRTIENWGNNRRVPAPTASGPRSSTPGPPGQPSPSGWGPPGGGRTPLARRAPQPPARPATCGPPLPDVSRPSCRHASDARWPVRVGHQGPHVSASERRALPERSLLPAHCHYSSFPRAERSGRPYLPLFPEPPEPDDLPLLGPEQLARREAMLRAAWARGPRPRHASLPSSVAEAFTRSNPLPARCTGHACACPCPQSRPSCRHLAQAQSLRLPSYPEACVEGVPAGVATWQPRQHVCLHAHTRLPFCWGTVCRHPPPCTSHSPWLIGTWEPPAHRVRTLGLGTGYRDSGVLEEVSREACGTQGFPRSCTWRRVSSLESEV

Row | Structure (SMILES) | pIC50 [1] | pIC50 [2] | pIC50 [3] | pIC50 [4] | Ratio IC50 (Rattus norvegicus [5]) | Ratio IC50 (Rattus norvegicus [6])
1 | O=C(O)CCC(=O)N1N=C(c2c(-c3ccc(Cl)cc3)c3ccccc3[nH]c2=O)C[C@@H]1c1ccc(Cl)cc1 | 4.28 | 5.72 | 5.68 | 4.35 | 49 | 23
2 | O=C(O)CCC(=O)N1N=C(c2c(-c3cccc(C(F)(F)F)c3)c3ccccc3[nH]c2=O)CC1c1ccc(Cl)cc1 (stereo not given) | 4.33 | 5.59 | 5.47 | 4.55 | 18 | 11
3 | O=C(O)CCC(=O)N1N=C(c2c(-c3ccc(Cl)c(F)c3)c3ccccc3[nH]c2=O)CC1c1ccc(Cl)cc1 (stereo not given) | 4.55 | 6.28 | 6.04 | 4.92 | 53 | 23
4 | O=C(O)CCC(=O)N1N=C(c2c(-c3ccc(Br)cc3)c3ccccc3[nH]c2=O)CC1c1ccc(F)cc1 (stereo not given) | 4.12 | 5.54 | 5.42 | 4.47 | 26 | 12
5 | O=C(O)CCC(=O)N1N=C(c2c(-c3ccccc3)c3cc(Cl)ccc3[nH]c2=O)CC1c1ccc(F)cc1 (stereo not given) | 4.06 | 4.85 | 4.64 | 3.89 | 6 | 9
6 | O=C(O)CCC(=O)N1N=C(c2c(-c3ccccc3)c3cc(Cl)ccc3[nH]c2=O)CC1c1ccc([N+](=O)[O-])cc1 (stereo not given) | 4.35 | 5.96 | 6.05 | 4.04 | 42 | 85
7 | O=C(O)CCCC(=O)N1N=C(c2c(-c3ccc(Br)cc3)c3ccccc3[nH]c2=O)CC1c1ccc(Cl)cc1 (stereo not given) | 4.54 | 6.49 | 6.22 | 5.00 | 91 | 33
8 | O=C(O)CCC(=O)N1N=C(c2c(-c3ccc(F)c(Cl)c3)c3ccccc3[nH]c2=O)CC1c1ccc(Cl)cc1 (stereo not given) | 4.47 | 6.00 | 5.85 | 4.72 | 34 | 19

The next lines start with the values.

Row | pIC50 [1] | pIC50 [2] | pIC50 [3] | pIC50 [4] | Ratio IC50 (Rattus norvegicus [5]) | Ratio IC50 (Rattus norvegicus [6]) | Structure (SMILES)
9 | 4.70 | 6.04 | 6.10 | 5.11 | 22 | 8 | O=C(O)CCC(=O)N1N=C(c2c(-c3ccc(Cl)c(Cl)c3)c3ccccc3[nH]c2=O)CC1c1ccc(Cl)cc1 (stereo not given)
10 | 4.15 | 6.16 | 5.96 | 4.34 | 101 | 67 | O=C(O)CCC(=O)N1N=C(c2c(-c3cccc(F)c3)c3ccccc3[nH]c2=O)CC1c1ccc(Cl)cc1 (stereo not given)
11 | 4.05 | 5.40 | 5.19 | 4.11 | 23 | 20 | O=C(O)CCCC(=O)N1N=C(c2c(-c3ccccc3)c3cc(Cl)ccc3[nH]c2=O)CC1c1ccc(Br)cc1 (stereo not given)
12 | 3.84 | 4.96 | 4.89 | 4.31 | 13 | 4 | O=C(O)CCC(=O)N1N=C(c2c(-c3ccc(Cl)cc3)c3ccccc3[nH]c2=O)CC1c1ccccc1 (stereo not given)
13 | 4.12 | 5.64 | 5.30 | 4.21 | 33 | 27 | COc1ccc(-c2c(C3=NN(C(=O)CCC(=O)O)C(c4ccc(Cl)cc4)C3)c(=O)[nH]c3ccccc23)cc1 (stereo not given)
14 | 4.38 | 5.85 | 5.60 | 4.48 | 30 | 24 | Cc1ccc(-c2c(C3=NN(C(=O)CCC(=O)O)C(c4ccc(Cl)cc4)C3)c(=O)[nH]c3ccccc23)cc1 (stereo not given)
15 | 4.70 | 5.96 | 5.70 | 4.47 | 18 | 31 | NC(=O)CCC(=O)N1N=C(c2c(-c3ccc(Cl)cc3)c3ccccc3[nH]c2=O)CC1c1ccc(Cl)cc1 (stereo not given)
